# In the library only some 1.5% were active in any assay of this set; here they are far more common.
# TbMetRS inhib = blocks T. brucei methionyl-tRNA synthetase activity. purified T. brucei MetRS, ATP depletion, Kinase-Glo luminescence. inhibition, % at 11.9 µM. hit rate 0.4% among 360,000;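 active = inhibition above a per-plate cutoff of the control wells' mean inhibition plus 3 SD, cut at about 5.5% in these data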;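 note: 0% = DMSO wells median and 100% = median of wells with control inhibitor compound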
#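 System: purified T. brucei MetRS enzyme / Detection: Kinase-Glo luciferase luminescence reporting remaining unconsumed ATP / Medium: HEPES buffer with MgCl2, KCl, DTT, spermine, BSA, pyrophosphatase / Replication: singlicate, one well per compound / Evaluation: percent inhibition relative to median high and low control wells / Schedule: 2 h aminoacylation at 25 °C after 15 min preincubation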
# PKA-R1A activ = activators of PKA-R1A complex; hit rate 0.083% among 340,000; AID 504707; PKA-R1A dissociation, Cy5-IP20 fluorescence polarization; scaled: DMSO 0%, 113 µM cGMP 100%; P00514+P68181; activation, % at 11.4 µM;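 active = percent activation above the mean of all tested compounds plus 3 SD, cut at about 19% in these data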;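 note: higher means more PKAc released from R1A so a rise in polarization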
# Cardio protect = myocardial damage modulation in H9c2 cells; H9c2 cardiomyocytes, H2O2 injury protection, ATPLite, 2 h; protection from H2O2 cell death, % at 20 µM; hit rate 0.63% among 360,000;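 active = compounds giving at least 50% protection of heart cells from peroxide-induced death in the single-dose screen, raw or plate-pattern-corrected value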;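 note: 0% = DMSO wells with peroxide and 100% = DMSO wells without peroxide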
# Rin1-Abl PPI inh = blocks binding of human Rin1 to Abl; P00519+Q13671; hit rate 0.4% among 360,000; TR-FRET Rin1/Abl binding, biochemical; inhibition, % at 7.35 µM; in the data active = inhibition above about 5%, passing the limit was not always enough
# PKA-R2B activ = PKA-R2B complex activation; activation, % at 11.4 µM; hit rate 0.079% among 340,000; PKA-R2B holoenzyme dissociation, Cy5-IP20 fluorescence polarization; R2B truncated from residue 108, S112A mutant; 0% DMSO only, 100% 113 µM cGMP; AID 504700; P22694+P31323;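 active = activation above a cutoff set at the mean over all compounds plus 3 SD, cut at about 18% in these data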;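 note: higher means more holoenzyme dissociation and a rise in polarization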
# Target sequence (P31323 whole entry, looked up, other chains not shown, the tested form may be a part): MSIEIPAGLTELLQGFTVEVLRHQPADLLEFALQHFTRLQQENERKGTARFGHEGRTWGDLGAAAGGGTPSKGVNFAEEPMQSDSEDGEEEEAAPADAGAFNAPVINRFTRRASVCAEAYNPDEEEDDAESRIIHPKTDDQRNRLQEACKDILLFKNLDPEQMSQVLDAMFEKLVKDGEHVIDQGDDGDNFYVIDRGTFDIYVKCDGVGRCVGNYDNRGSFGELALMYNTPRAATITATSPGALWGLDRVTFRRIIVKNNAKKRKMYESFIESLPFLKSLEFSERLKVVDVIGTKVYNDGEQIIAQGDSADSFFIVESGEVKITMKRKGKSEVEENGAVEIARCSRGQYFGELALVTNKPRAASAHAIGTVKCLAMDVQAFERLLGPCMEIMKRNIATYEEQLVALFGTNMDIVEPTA
# Numbers without * were called inactive; . = no result shown.
SMILES,TbMetRS inhib,PKA-R1A activ,Cardio protect,Rin1-Abl PPI inh,PKA-R2B activ
O=C(Nc1ccccc1F)Nc1cc(S(=O)(=O)N2CCOCC2)ccc1N1CCCC1,1,2,4,-1,6
O=C(N/N=C/c1ccc(O)cc1O)NC12CC3CC(CC(C3)C1)C2,0,4,52*,1,0
COc1cccc(/C=N/Nc2nc3ccccc3[nH]2)c1OC,2,-11,0,1,-1
COc1ccc(N2CCN(C(CNS(=O)(=O)c3ccccc3)c3ccccc3)CC2)cc1 (stereo unspecified),1,3,-5,0,6
COc1cccc(/C=N/Nc2nc(Nc3ccccc3)nc(-n3nc(C)cc3C)n2)c1O,0,-16,74*,4,2
c1ccc(-c2nnc(-c3ccccn3)c(-c3ccccn3)n2)nc1,1,.,-1,-4,.
NC(=O)c1nsc(C(=O)N(c2cccc(F)c2)C(C(=O)NCc2ccccc2)c2ccc(O)cc2)c1N (stereo unspecified),0,-7,39,2,-4
CC(C)C1C(=O)N(Cc2cn(CCC3OCCO3)nn2)CCS(=O)(=O)N1Cc1ccc(-c2ccc(F)cc2Cl)cc1 (stereo unspecified),0,.,-4,1,.
COc1ccc(C(=O)NCC(=O)N2CCN(C(=O)c3ccco3)CC2)cc1,-1,-12,1,2,0
Cc1ccccc1N=Cc1cccc(O)c1O,0,9,58*,-1,0
CN(CC(=O)Nc1ccc(F)cc1)C(=O)CCc1nc2ccccc2c(=O)[nH]1,0,13,60*,-2,1
CCOC(=O)C1=C(COC(=O)c2ccc([N+](=O)[O-])o2)NC(=O)NC1C (stereo unspecified),0,-8,61*,0,-2
COc1ccc(OCC(=O)NNC(=O)c2cccc(O)c2)cc1,-1,3,0,-3,5
CC(=O)NC(CCc1ccc(Cl)c(Cl)c1)c1cccc(O)c(=O)c1 (stereo unspecified),0,4,61*,-2,8
CC(NC(N)=O)C(=O)Nc1ccc(Cl)c(S(=O)(=O)Nc2ccc(Br)cc2)c1 (stereo unspecified),0,-10,-4,3,2
Cc1sc2nc[nH]c(=S)c2c1-c1ccccc1,-1,-1,66*,-2,0
CN(C(=O)COC(=O)c1cc(S(=O)(=O)N2CCCCC2)ccc1Cl)c1ccccc1,0,3,-5,1,2
COc1ccc(C(=O)Cc2cc3ccccc3oc2=O)cc1,2,-2,7,3,-3
COc1cccc2[nH]c(C(=O)NCc3ccccc3)cc12,0,-8,-3,2,2
Cc1cc(CNC(=O)COC(=O)Cn2[nH]c(=O)c3ccccc3c2=O)cc(C)c1O,0,0,104*,0,-2
Cc1ccc(C(=O)N/N=C\c2ccc(-c3ccc(Cl)cc3)o2)cn1,0,1,60*,-5,-2
COc1cc2c(C#CCCO)c(-c3ccsc3)oc(=O)c2cc1OC,0,-9,64*,-2,3
COc1ccc(C(C(=O)NC2CCCC2)N(C(=O)c2snc(C(N)=O)c2N)c2cccc(O)c2)cc1 (stereo unspecified),0,-3,52*,1,4
O=C(Nc1ccccc1)c1nc[nH]c1C(=O)NCCNC(=O)c1[nH]cnc1C(=O)Nc1ccccc1,0,-7,52*,2,-8
COc1ccc(/C(C)=N/NC(=O)c2cccc(S(=O)(=O)N3CCCC3)c2)c(O)c1,0,-2,70*,-1,-1
O=C(Nc1ccc(F)c(Cl)c1)c1cc(C2CCCCN2C(=O)c2cccs2)on1 (stereo unspecified),0,.,-10,-5,.
CCOc1ccc(S(=O)(=O)N2CCN(C(=O)C3CCC3)CC2)cc1,0,-3,-4,-4,2
O=C(Nc1ncccc1O)c1ccc(S(=O)(=O)NCc2ccco2)cc1,0,1,-2,1,-4
O=C(NC1CCCCC1)C(c1ccc2ncccc2c1)N(Cc1ccccc1)C(=O)c1ccc2c(c1)OCCO2 (stereo unspecified),0,13,53*,-5,5
CC1(NC(=O)CCc2nc3ccccc3c(=O)[nH]2)CCS(=O)(=O)C1 (stereo unspecified),0,-6,51*,1,-9

# Screening results deposited in PubChem by several laboratories.
